Screening data: PubChem BioAssay, Johns Hopkins Ion Channel Center
In the library only some 3.8% were active in any assay of this set; here they are far more common.
KCNK3 block: human KCNK3 channel inhibitors, primary screen, CHO cells, FluxOR thallium flux, B-score | Potassium channel subfamily K member 3 (Homo sapiens), O14649 | FluxOR fluorescence; active compounds read low | B-score at 10 µM | actives 0.84% (n = 340,000);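 active = B-score under library mean minus 4 SD, starting fluorescence ratio at most library mean plus 5 SD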;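 note: more negative B-score means stronger inhibition of thallium flux through KCNK3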
KCNK9 inh: KCNK9 potassium channel inhibitors, primary screen, HEK293 cells, thallium flux | Potassium channel subfamily K member 9 (Homo sapiens), Q9NPC2 | FluxOR thallium flux fluorescence; active compounds read low | B-score at 10 µM | actives 1.2% (n = 310,000) | AID 488922, 2010;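 active = ratio B-score over 3 SD below the library mean, with starting fluorescence within 5 SD of its mean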;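 note: negative B-score means less thallium flux so channel inhibition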
Kir21 block: inhibitors of mouse Kir2.1 inward-rectifier potassium channel; Inward rectifier potassium channel 2 (Mus musculus), P35561; HEK293-Kir2.1, FluxOR thallium flux fluorescence; active compounds read low; B-score at 10 µM; actives 0.85% (n = 310,000);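 active = fluorescence ratio B-score at or below minus 3 SD of library scores, with starting-brightness B-score within 2 SD, cut at about -4.2 in these data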;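 note: channel flux triggered by added potassium and thallium sulfate stimulus; B-score of peak minus minimum fluorescence over baseline after thallium stimulus; more negative B-score means stronger Kir2.1 block with less thallium influx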
Target sequence (P35561 whole entry, looked up): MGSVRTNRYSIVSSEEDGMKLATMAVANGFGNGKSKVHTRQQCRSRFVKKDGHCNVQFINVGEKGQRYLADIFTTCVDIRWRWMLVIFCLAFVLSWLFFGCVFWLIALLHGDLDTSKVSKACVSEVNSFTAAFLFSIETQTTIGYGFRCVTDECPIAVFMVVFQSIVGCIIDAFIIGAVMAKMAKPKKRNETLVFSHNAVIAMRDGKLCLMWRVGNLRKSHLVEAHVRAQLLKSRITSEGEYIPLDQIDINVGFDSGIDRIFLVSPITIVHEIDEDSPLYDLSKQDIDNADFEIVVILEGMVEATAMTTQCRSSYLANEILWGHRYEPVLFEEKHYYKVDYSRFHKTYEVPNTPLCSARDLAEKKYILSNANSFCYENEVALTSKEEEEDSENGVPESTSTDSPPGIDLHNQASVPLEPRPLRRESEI
KCNQ1 inh: inhibitors of human KCNQ1 channel, primary screen, cell-based, thallium flux, high-throughput; Potassium voltage-gated channel subfamily KQT member 1 (Homo sapiens), P51787; CHO-K1 KCNQ1, FluxOR thallium flux fluorescence; active compounds read high; B-score at 10 µM; actives 1.3% (n = 310,000); AID 2642, 2010;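 active = compounds whose thallium flux B-score, printed positive for inhibition, exceeds three library SD while starting fluorescence stays within three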;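 note: channel opened by potassium depolarization with thallium stimulus after 20 min compound exposure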
hERG protect: hERG rescue from dofetilide block, primary screen, cell-based, CHO-hERG, FluxOR thallium flux, dofetilide IC70 | Voltage-gated inwardly rectifying potassium channel KCNH2 (Homo sapiens), Q12809 | dofetilide IC70 present | activation (rescue from dofetilide block), less the hit threshold, % at 10 µM | actives 0.51% (n = 310,000) | AID 1511, 2009;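 active = activation above the mean of controls blocked by dofetilide plus 5 SD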;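 note: thallium influx through hERG after potassium depolarization seen as dye fluorescence rise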
KCNQ1 pot: potentiators or activators of KCNQ1 channel, primary screen, cell-based, thallium flux, high-throughput. Potassium voltage-gated channel subfamily KQT member 1 (Homo sapiens), P51787. CHO-K1 KCNQ1, thallium flux FluxOR fluorescence; active compounds read high. actives 0.35% (n = 310,000). AID 2648, 2010. B-score at 10 µM;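 active = fluorescence ratio B-score, a plate-corrected score, at least three library SD, with initial intensity B-score within 5 SD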
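System: Stable KCNQ1 CHO-K1 line | Incubation: 90 min dye loading and 20 min compound exposure, both at room temperature | Measure: Ratio B score | Medium: Assay buffer for compound exposure, DMSO matched across wells | Compound dosing: Single-concentration screen | Probe or stimulus: K+/Tl+ depolarizing stimulus | Measured by: Kinetic FluxOR fluorescence, 10 s baseline plus 110 s post-stimulus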
Active calls of the source: *.

`C[C@@H](CN=[N+]=[N-])CN1CC[C@H](C(C)(C)C)CCC1=O` gave KCNK3 block inactive, KCNK9 inh inactive, Kir21 block -1.34, KCNQ1 inh inactive, hERG protect 0.1 and KCNQ1 pot inactive.
For COC(=O)c1ccc(OCC(=O)NCCC2=CCCCC2)c(OC)c1 the results were KCNK3 block inactive.
`COc1ccc(CNCCC(c2ccc(OC)cc2)c2ccccc2OC)cc1` (configuration not stated) gave KCNK3 block inactive, KCNK9 inh inactive, Kir21 block -10.8*, KCNQ1 inh inactive, hERG protect -10.7 and KCNQ1 pot inactive.
Screening Nc1cc(C(=O)N/N=C/c2cccc([N+](=O)[O-])c2)n[nH]c1=O returned KCNK3 block inactive, KCNK9 inh inactive, Kir21 block 0.27, KCNQ1 inh inactive, hERG protect -3.5 and KCNQ1 pot inactive.
For CC(C)(C)c1cc(C(=O)NNC(=O)c2ccc(C(F)(F)F)cc2)no1 the results were KCNK3 block inactive, KCNK9 inh inactive, Kir21 block -1.67, KCNQ1 inh inactive, hERG protect -5.0 and KCNQ1 pot 9*.
For COCCN=C1N[C@@H](c2ccc(Br)cc2)C(C(=O)OC)=C(C)N1Cc1ccccc1 the results were KCNK3 block inactive, KCNK9 inh inactive, Kir21 block -6.75*, KCNQ1 inh inactive, hERG protect -14.8 and KCNQ1 pot inactive.
Cc1nn(C(C)(C)C)c(C)c1/C=N/OC(=O)Nc1ccc(Cl)cc1 was read as KCNK3 block inactive, KCNK9 inh inactive, Kir21 block 0.08, KCNQ1 inh 7*, hERG protect -14.6 and KCNQ1 pot inactive.
`CC(C)C(C)NC(=O)COc1ccc(OCc2ccccc2)cc1` (configuration not stated) gave KCNK3 block inactive, KCNK9 inh inactive, Kir21 block 1.82, KCNQ1 inh inactive, hERG protect -11.4 and KCNQ1 pot inactive.
For Cc1cccc(NC(=O)CNC(=O)CSc2nc(N)cc(N)n2)c1C the results were KCNK3 block inactive.
For Cn1c(-c2ccccc2)cnc1SCC(=O)N1CCCc2ccccc21 the results were KCNK3 block inactive, KCNK9 inh inactive, Kir21 block -7.46*, KCNQ1 inh inactive, hERG protect -9.4 and KCNQ1 pot inactive.
O=C(CCCN1C(=O)/C(=C\c2ccccc2)SC1=S)N1CCOCC1 was read as KCNK3 block inactive.
`O=C1CSC(c2ccccc2[N+](=O)[O-])N1c1ccc(O)cc1` (configuration not stated) gave KCNK3 block inactive, KCNK9 inh inactive, Kir21 block -0.3, KCNQ1 inh inactive, hERG protect -11.3 and KCNQ1 pot inactive.
CC(C)CC(=O)Nc1ccc(C(=O)NNC(=S)NC(=O)C2CCCCC2)cc1 was read as KCNK3 block inactive, KCNK9 inh inactive, Kir21 block -1.13, KCNQ1 inh 7*, hERG protect -4.0 and KCNQ1 pot inactive.
Screening Cc1ccc(-n2nc3ccc(N)cc3n2)c(C)c1 returned KCNK3 block inactive, KCNK9 inh inactive, Kir21 block 0.02, KCNQ1 inh inactive, hERG protect 7.0* and KCNQ1 pot inactive.
`CCCCNC(=S)NNC(=O)c1nn(C)c(C)c1Cl` gave KCNK3 block inactive, KCNK9 inh inactive, Kir21 block 0.3, KCNQ1 inh inactive, hERG protect -13.8 and KCNQ1 pot 17*.
Screening O=[N+]([O-])c1ccc(N2CCC(=NOCc3ccc(Cl)cc3)CC2)cc1 returned KCNK3 block inactive, KCNK9 inh inactive, Kir21 block -1.92, KCNQ1 inh 6*, hERG protect -17.7 and KCNQ1 pot inactive.
CC(NC(=O)c1ccc(C(C)(C)C)cc1)C(c1cccs1)N1CCOCC1 (configuration not stated) was read as KCNK3 block inactive, KCNK9 inh inactive, Kir21 block -1.35, KCNQ1 inh inactive, hERG protect -4.1 and KCNQ1 pot inactive.
CCC(=O)Nc1c2c(nn1-c1ccc(OC)cc1)CSC2 was read as KCNK3 block inactive, KCNK9 inh inactive, Kir21 block 1.73, KCNQ1 inh inactive, hERG protect -6.6 and KCNQ1 pot inactive.
For O=C(O)c1ccc(NC(=S)NC(=O)c2cncc(Br)c2)cc1 the results were KCNK3 block inactive, KCNK9 inh inactive, Kir21 block 0.31, KCNQ1 inh inactive, hERG protect -6.5 and KCNQ1 pot inactive.
`CCN(CC)c1nc(SCC(=O)O)nc(N(CC)CC)n1` gave KCNK3 block inactive, KCNK9 inh inactive, Kir21 block 1.04, KCNQ1 inh inactive, hERG protect -17.1 and KCNQ1 pot inactive.
CCN(Cc1ccccc1)C(=O)COc1ccccc1 was read as KCNK3 block inactive, KCNK9 inh inactive, Kir21 block 0.55, KCNQ1 inh inactive, hERG protect -10.8 and KCNQ1 pot inactive.
Screening C/C(=C\C(=O)c1ccncc1)Nc1ccccc1O returned KCNK3 block inactive, KCNK9 inh inactive, Kir21 block -0.23, KCNQ1 inh inactive, hERG protect 5.7* and KCNQ1 pot inactive.
For CSCCNC(C)=O the results were KCNK9 inh inactive, Kir21 block 0.3, KCNQ1 inh inactive, hERG protect 5.5* and KCNQ1 pot inactive.
Screening CC(C)(c1ccccc1)c1ccc(OCCCN2CCNCC2)cc1 returned KCNK3 block inactive, KCNK9 inh inactive, Kir21 block -5.77*, KCNQ1 inh inactive, hERG protect -8.7 and KCNQ1 pot inactive.
Screening Cc1ccc(NC(=S)N/N=C/c2c(Cl)cccc2Cl)c(C)c1 returned KCNK3 block inactive, KCNK9 inh inactive, Kir21 block -0.58, KCNQ1 inh inactive, hERG protect 7.7* and KCNQ1 pot inactive.
